# From ChEMBL document CHEMBL1125014, “Synthesis and structure-activity relationships of new 9-N-alkyl derivatives of 9(S)-erythromycylamine” (1990)
# Columns and labels:
# Rattus norvegicus [1] = organism: Rattus norvegicus; experiment: Fluid concentration in lung tissue was determined in rats at 2 h; assay type: functional
# Summary of the method: (§1)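 Rats dosed by gavage at 20 mg/kg; lung, liver, kidney, urine and serum sampled at 0.5, 1, 2, 4 and 6 h after dosing. Antibiotic measured by microbiological assay with Micrococcus luteus seeded in Antibiotic Medium 1. Zone sizes were read against the standard curve for the same compound. Each value is the average of three rats per time point.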
# Staphylococcus aureus [2] = experiment: Effective dose against mice infected with Staphylococcus aureus after peroral administration (in vivo); assay type: functional; settings: in Mus musculus, po
# Rattus norvegicus [3] = organism: Rattus norvegicus; experiment: Fluid concentration in lung tissue was determined in rats at 1 h; assay type: functional; summary of the method: as §1
# Mus musculus [4] = experiment: Plasma concentration in mice was determined by subcutaneous administration, 20 mg/kg at 1 hr; assay type: functional, organism-based; design: dose 20 mg/kg
# Summary of the method: (§2)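 Mice given 20 mg/kg orally or subcutaneously; peripheral plasma sampled at 5, 20 and 40 min and at 1, 2 and 4 h after dosing. Microbiological assay used Micrococcus luteus seeded in Antibiotic Medium 1, with zone sizes converted by the compound's own standard curve. Each value is the average of five mice per time point.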
# Rattus norvegicus [5] = organism: Rattus norvegicus; experiment: Fluid concentration in liver tissue was determined in rats at 1 h; assay type: functional; summary of the method: as §1
# Rattus norvegicus [6] = experiment: Plasma concentration in rats was determined by oral administration, 20 mg/kg at 2 hr; assay type: functional, organism-based; design: dose 20 mg/kg
# Summary of the method: (§3)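 Peripheral plasma antibiotic levels in rats given 20 mg/kg orally or subcutaneously. Plasma was sampled at timed points after dosing. Levels were measured by microbiological agar assay with Micrococcus luteus seeded in Antibiotic Media 1, reading zone sizes, and were calculated from a standard curve for the appropriate compound. Each value is the average of three rats per time point, in μg/mL.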
# Mus musculus [7] = experiment: ED50 value was measured by po administration against staphylococcus aureus infection in mice (in vivo, in experiment 1); assay type: functional
# Summary of the method: (§4)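 Infected mice were dosed orally or subcutaneously at 1 and 5 h postinfection, 0.25 mL of antibiotic solution in 10% aqueous ethanol per dose. Tartaric acid was added where needed for solubility. Several dose concentrations were tested to give the ED50.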
# Mus musculus [8] = experiment: Plasma concentration in mice was determined by subcutaneous administration, 20 mg/kg at 5 min; assay type: functional, organism-based; design: dose 20 mg/kg; summary of the method: as §2
# Mus musculus [9] = experiment: ED50 value was measured by po administration against streptococcus pneumoniae infection in mice (in vivo, in experiment 3); assay type: functional; settings: Mus musculus, po; read-out: ED50
# Mus musculus [10] = experiment: ED50 value was measured by po administration against streptococcus pyogenes infection in mice (in vivo, in experiment 1); assay type: functional; summary of the method: as §4
# Mus musculus [11] = experiment: ED50 value was measured by sc administration against streptococcus pneumoniae infection in mice (in vivo, in experiment 3); assay type: functional; settings: Mus musculus, sc; read-out: ED50
# Mus musculus [12] = experiment: Plasma concentration in mice was determined by subcutaneous administration, 20 mg/kg at 2 hr; assay type: functional, organism-based; design: dose 20 mg/kg; summary of the method: as §2
# Rattus norvegicus [13] = organism: Rattus norvegicus; experiment: Fluid concentration in liver tissue was determined in rats at 6 hr; assay type: functional; summary of the method: as §1
# Rattus norvegicus [14] = organism: Rattus norvegicus; experiment: Fluid concentration in serum was determined in rats at 1 hr; assay type: functional; summary of the method: as §1
# Rattus norvegicus [15] = organism: Rattus norvegicus; experiment: Fluid concentration in lung tissue was determined in rats at 0.5 h; assay type: functional; summary of the method: as §1
# Haemophilus influenzae = experiment: MIC value was measured against haemophilus influenzae CL; assay type: functional
# Mus musculus [16] = experiment: Plasma concentration in mice was determined by subcutaneous administration, 20 mg/kg at 4 hr; assay type: functional, organism-based; design: dose 20 mg/kg; summary of the method: as §2
# Mus musculus [17] = experiment: ED50 value was measured by sc administration against streptococcus pneumoniae infection in mice (in vivo, in experiment 1); assay type: functional; summary of the method: as §4
# Mus musculus [18] = organism: Mus musculus
# Rattus norvegicus [19] = organism: Rattus norvegicus
# Mus musculus [20] = organism: Mus musculus; remark: listed apart in the source
# Mus musculus [21] = experiment: ED50 value was measured by po administration against streptococcus pyogenes infection in mice (in vivo, in experiment 3); assay type: functional; settings: Mus musculus, po; read-out: ED50
# Mus musculus [22] = experiment: Plasma concentration in mice was determined by subcutaneous administration, 20 mg/kg at 40 min; assay type: functional, organism-based; design: dose 20 mg/kg; summary of the method: as §2
# Mus musculus [23] = experiment: ED50 value was measured by sc administration against staphylococcus aureus infection in mice (in vivo, in experiment 1); assay type: functional; summary of the method: as §4
# Rattus norvegicus [24] = organism: Rattus norvegicus; remark: listed apart in the source
# Mus musculus [25] = experiment: ED50 value was measured by sc administration against streptococcus pyogenes infection in mice (in vivo, in experiment 3); assay type: functional
# Rattus norvegicus [26] = organism: Rattus norvegicus; experiment: Fluid concentration in urine was determined in rats at 4 hr; assay type: functional; summary of the method: as §1
# Staphylococcus aureus [27] = experiment: MIC value measured against staphylococcus aureus X1; assay type: functional
# Rattus norvegicus [28] = organism: Rattus norvegicus; experiment: Fluid concentration in kidney tissue was determined in rats at 2 hr; assay type: functional
# Summary of the method: (§5)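 Rats were gavaged at 20 mg/kg and tissues sampled 0.5–6 h after dosing. Drug was assayed microbiologically with Micrococcus luteus seeded in Antibiotic Media 1. Zone sizes were read against each compound's own standard curve. Values are the mean of three rats per time point, in μg/g.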
# Streptococcus pneumoniae [29] = experiment: Effective dose against mice infected with streptococcus pneumoniae after peroral administration (in vivo); assay type: functional; settings: in Mus musculus, po
# Streptococcus pyogenes [30] = experiment: MIC value measured against streptococcus pyogenes C203; assay type: functional
# Streptococcus pyogenes [31] = experiment: Effective dose against mice infected with streptococcus pyogenes after peroral administration (in vivo); assay type: functional; settings: in Mus musculus, po
# Rattus norvegicus [32] = organism: Rattus norvegicus; experiment: Fluid concentration in liver tissue was determined in rats at 0.5 h; assay type: functional; summary of the method: as §5
# Streptococcus pneumoniae [33] = experiment: MIC value measured against streptococcus pneumoniae Park1; assay type: functional
# Mus musculus [34] = experiment: ED50 value was measured by sc administration against staphylococcus aureus infection in mice (in vivo, in experiment 3); assay type: functional; settings: Mus musculus, sc; read-out: ED50
# Rattus norvegicus [35] = organism: Rattus norvegicus; experiment: Fluid concentration in urine was determined in rats at 2 hr; assay type: functional; summary of the method: as §1
# Rattus norvegicus [36] = organism: Rattus norvegicus; experiment: Fluid concentration in lung tissue was determined in rats at 6 h; assay type: functional; summary of the method: as §1
# Rattus norvegicus [37] = experiment: Plasma concentration in rats was determined by oral administration, 20 mg/kg at 8 hr; assay type: functional, organism-based; design: dose 20 mg/kg; summary of the method: as §3
# Mus musculus [38] = experiment: ED50 value was measured by sc administration against streptococcus pyogenes infection in mice (in vivo, in experiment 1); assay type: functional; summary of the method: as §4
# Mus musculus [39] = experiment: ED50 value was measured by po administration against staphylococcus aureus infection in mice (in vivo, in experiment 3); assay type: functional; settings: Mus musculus, po; read-out: ED50
# Rattus norvegicus [40] = organism: Rattus norvegicus; experiment: Fluid concentration in lung tissue was determined in rats at 4 h; assay type: functional; summary of the method: as §1
# Mus musculus [41] = experiment: Plasma concentration in mice was determined by subcutaneous administration, 20 mg/kg at 20 min; assay type: functional, organism-based; design: dose 20 mg/kg; summary of the method: as §2
# [42] = tested on: Staphylococcus epidermidis; experiment: microbe, parasite or virus in culture; assay type: functional
# Rattus norvegicus [43] = experiment: Plasma concentration in rats was determined by oral administration, 20 mg/kg at 40 min; assay type: functional, organism-based; design: dose 20 mg/kg; summary of the method: as §3
# Mus musculus [44] = experiment: ED50 value was measured by po administration against streptococcus pneumoniae infection in mice (in vivo, in experiment 1); assay type: functional; summary of the method: as §4
smiles,measurement,setting,value
CC[C@H]1OC(=O)[C@H](C)[C@@H](O[C@H]2C[C@@](C)(OC)[C@@H](O)[C@H](C)O2)[C@H](C)[C@@H](O[C@@H]2O[C@H](C)C[C@H](N(C)C)[C@H]2O)[C@](C)(O)C[C@@H](C)C(=O)[C@H](C)[C@@H](O)[C@]1(C)O [ERYTHROMYCIN],Activity,Rattus norvegicus [1],0.04 µg/mL
same,ED50,Staphylococcus aureus [2],41 mg/kg
same,Activity,Rattus norvegicus [3],0.4 µg/mL
same,Plasma concentration,Mus musculus [4],4.26 µg/mL
same,Activity,Rattus norvegicus [5],0.03 µg/mL
same,Plasma concentration,Rattus norvegicus [6],0.03 µg/mL
same,ED50,Mus musculus [7],15 mg/kg
same,Plasma concentration,Mus musculus [8],5.84 µg/mL
same,ED50,Mus musculus [9],> 100 mg/kg
same,ED50,Mus musculus [10],18 mg/kg
same,ED50,Mus musculus [11],3.5 mg/kg
same,Plasma concentration,Mus musculus [12],0.01 µg/mL
same,Activity,Rattus norvegicus [13],0 µg/mL
same,Activity,Rattus norvegicus [14],0.4 µg/mL
same,Activity,Rattus norvegicus [15],1 µg/mL
same,MIC,Haemophilus influenzae,1 µg/mL
same,Plasma concentration,Mus musculus [16],0 µg/mL
same,ED50,Mus musculus [17],2.7 mg/kg
same,Plasma concentration,Mus musculus [18],0 µg/mL
same,Plasma concentration,Rattus norvegicus [19],0.48 µg/mL
same,Plasma concentration,Mus musculus [20],0.01 µg/mL
same,ED50,Mus musculus [21],12 mg/kg
same,Plasma concentration,Mus musculus [22],4.36 µg/mL
same,ED50,Mus musculus [23],1.6 mg/kg
same,Plasma concentration,Rattus norvegicus [24],0.11 µg/mL
same,ED50,Mus musculus [25],2.8 mg/kg
same,Activity,Rattus norvegicus [26],8.8 µg/mL
same,MIC,Staphylococcus aureus [27],0.12 µg/mL
same,Activity,Rattus norvegicus [28],0 µg/mL
same,ED50,Streptococcus pneumoniae [29],44 mg/kg
same,MIC,Streptococcus pyogenes [30],0.015 µg/mL
same,ED50,Streptococcus pyogenes [31],21 mg/kg
same,Activity,Rattus norvegicus [32],0.15 µg/mL
same,MIC,Streptococcus pneumoniae [33],0.008 µg/mL
same,ED50,Mus musculus [34],4.1 mg/kg
same,Activity,Rattus norvegicus [35],2.5 µg/mL
same,Activity,Rattus norvegicus [36],0.04 µg/mL
same,Plasma concentration,Rattus norvegicus [37],0.01 µg/mL
same,ED50,Mus musculus [38],2.5 mg/kg
same,ED50,Mus musculus [39],71 mg/kg
same,Activity,Rattus norvegicus [40],0.03 µg/mL
same,Plasma concentration,Mus musculus [41],5.96 µg/mL
same,MIC,[42],0.06 µg/mL
same,Plasma concentration,Rattus norvegicus [43],0.11 µg/mL
same,ED50,Mus musculus [44],14 mg/kg
